Measured values collected from several papers.
Compare with care: the assays were run in different laboratories.
Cell line: HCT-116
Read-out: cell growth or viability

`Cc1cc(C)n(C(=S)[S][Au][PH](CCCCCC[PH]([Au][S]C(=S)n2nc(C)cc2C)(c2ccccc2)c2ccccc2)(c2ccccc2)c2ccccc2)n1` has a GI50 of 0.38 µM.
The viability of `COc1ccc(NC(=O)c2c(Nc3ccccc3)sc(C#N)c2NC(=O)CNc2ccc(OC)c(OC)c2)cc1` is reported as 76% (SRB; 0.1 µM; 48 h).
With `COc1ccc(C(=O)/C=C/c2ccc(Cl)c(Cl)c2)cc1S(N)(=O)=O` the inhibition was 196% (SRB; 10 µM).
The viability of `COc1ccc(NC(=O)c2c(Nc3ccccc3)sc(C#N)c2NC(=O)CNc2ccc([N+](=O)[O-])cc2)cc1` is reported as 83.9% (SRB; 0.1 µM; 48 h).
`CCN(CC)CCOc1cc2cc3c(cc2c2nc(OC)c4cc(OC)c(OC)cc4c12)OCO3` has a GI50 of no less than 100 µM (MTT; 72 h).
For `COc1ccc(C(=O)/C=C/c2cccc(Br)c2)cc1S(N)(=O)=O`, the inhibition was 199% (SRB; 10 µM).
With `COc1ccc(NC(=O)c2c(Nc3ccccc3)sc(C(=O)NN=Cc3cc(OC)c(OC)c(OC)c3)c2NC(C)=O)cc1` the viability was 43.2% (SRB; 100 µM; 48 h).
`COc1cccc(Oc2ccccc2NC(=O)CNC(=O)c2cccc3ccccc23)c1` has a GI50 of 0.0955 µM (SRB; 48 h).
The GI50 of `COc1cc2c(OC)nc3c4cc5c(cc4cc(OCCN4CCCC4)c3c2cc1OC)OCO5` is reported as 64 µM (MTT; 72 h).
With `COc1ccc(C(=O)/C=C/c2ccccc2Br)cc1S(N)(=O)=O` the inhibition was 197% (SRB; 10 µM).
`CCc1ccc(/C=N/n2c(C)nc3ccc(C)cc3c2=O)s1` has a viability of 86.5% (LDH; 200 µg/mL; 24 h).
With `COc1ccc(C=NNC(=O)c2sc(Nc3ccccc3)c(C(=O)Nc3ccc(OC)cc3)c2NC(C)=O)cc1` the viability was 46.8% (SRB; 10 µM; 48 h).
`COc1cc(CNC(=O)C[C@H](C)CCC=C(C)C)ccc1OCc1cn(-c2ccc(Cl)cc2)nn1` gave an inhibition of 41% (SRB; 10 µM).
With `COc1ccc(NC(=O)c2c(Nc3ccccc3)sc(C#N)c2NC(=O)CNc2ccc(Cl)cc2)cc1` the viability was 72% (SRB; 0.1 µM; 48 h).
`COc1ccc2cc(/C=N/n3c(C)nc4ccc(Br)cc4c3=O)ccc2c1` has a viability of 57% (LDH; 200 µg/mL; 24 h).
The GI50 of `COc1cc2c(OC)nc3c4cc5c(cc4cc(OCCCN4CC=CC4)c3c2cc1OC)OCO5` is reported as 1.3 µM (MTT; 72 h).
With `COc1ccc(NC(=O)c2c(Nc3ccccc3)sc(C#N)c2NC(=O)CNc2ccc(O)cc2)cc1` the viability was 93.1% (SRB; 10 nM; 48 h).
The GI50 of `COc1cc2c(OC)nc3c4cc5c(cc4cc(OCCCN4CCC(N6CCCCC6)CC4)c3c2cc1OC)OCO5` is reported as 5.7 µM (MTT; 72 h).
For `COc1ccc(C(=O)/C=C/c2cccc(Cl)c2)cc1S(N)(=O)=O`, the GI50 was 1.2 µM (SRB; 48 h).
With `COc1ccc(NCC(=O)Nc2c(C#N)sc(Nc3ccccc3)c2C(=O)Nc2ccc(OC)cc2)cc1` the viability was 82.6% (SRB; 10 nM; 48 h).
`COc1ccc(C(=O)/C=C/c2cccnc2)cc1S(N)(=O)=O` has a GI50 of 3.2 µM (SRB; 48 h).
`Cc1nc2ccc(Br)cc2c(=O)n1/N=C/c1ccc(C(=O)O)cc1` has a viability of 53.5% (LDH; 200 µg/mL; 24 h).
`COc1ccc(C(=O)/C=C/c2ccc3ccccc3c2)cc1S(N)(=O)=O` has a GI50 of 1.9 µM (SRB; 48 h).
`COc1cc2c(OC)nc3c4cc5c(cc4cc(OCCCN4CCCC4)c3c2cc1OC)OCO5` gave a GI50 of 2.4 µM (MTT; 72 h).
`COc1ccccc1/C=C/C(=O)c1ccc(OC)c(S(N)(=O)=O)c1` has a GI50 of 2.5 µM (SRB; 48 h).
`CNS(=O)(=O)Nc1nccc(Cc2c(C)c3ccc(Oc4ncccn4)cc3oc2=O)c1F` has a GI50 of 3.23 µM (CCK-8).
`COc1ccc(C(=O)/C=C/c2cccc3ccccc23)cc1S(N)(=O)=O` gave an inhibition of 192% (SRB; 10 µM).
For `COc1ccc(NC(=O)c2c(Nc3ccccc3)sc(C(=O)NN=Cc3ccc(Cl)cc3)c2NC(C)=O)cc1`, the viability was 95.1% (SRB; 10 nM; 48 h).
